Source: PubChem (several laboratories)
MT stabilizer: microtubule stabilization, imaging screen | HeLa tubulin immunostaining HCS, 24 h; share of cells brighter than vehicle mean+2SD | % tubulin-high responders, % at 10 µM | hit rate 0.83% among 200,000;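 active = plate Z-score above 3 for both tubulin-high and condensed-nucleus cell shares, with cell loss under 80%, at 10 µM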;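 also: anti alpha tubulin signal scored within the nucleus-defined area of each cell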
APP transl inh: APP translation inhibition; SH-SY5Y APP 5'UTR-luciferase reporter, luminescence; inhibition, % at 2 µM; AID 1285; hit rate 0.82% among 190,000;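 active = inhibition above a set limit, derived from the sample mean plus 3 SD, cut at about 45% in these data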
Ba/F3 V617F tox: reduce viability of Ba/F3 cells dependent on JAK2V617F | inhibition, % at 5.6 µM | hit rate 1.1% among 220,000 | Ba/F3 EpoR-JAK2V617F viability, ATP luminescence;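 active = inhibition above the campaign mean plus 3 SD over all tested compounds, cut at about 24% in these data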;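 also: cytokine-independent growth of Ba/F3 cells driven by EpoR plus mutant JAK2; 0% = DMSO-treated cells and 100% = JAK inhibitor I control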
L major viab: inhibitors of Leishmania major promastigote growth; Leishmania major promastigotes, resazurin fluorescence viability; inhibition, % at 10 µM; hit rate 9% among 200,000; in the data active = inhibition above about 50%;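 also: promastigotes grown with compound for 44 hours at 28 °C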
BaF3 tox: reduces parental Ba/F3 cell viability, JAK2V617F counter-screen; CellTiter-Glo ATP luminescence; inhibition, % at 5.6 µM; hit rate 1.1% among 220,000;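 active = inhibition above a per-campaign cutoff, the mean inhibition of all tested compounds plus 3 SD, cut at about 27% in these data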;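 also: 0% = DMSO wells and 100% = JAK Inhibitor I control wells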
b-catenin transl: modulators of beta-catenin nuclear translocation. HeLa beta-catenin nuclear translocation, immunofluorescence imaging. nuclear translocation activity, % at 5 µM. hit rate 0.3% among 190,000. AID 1665;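 active = nuclear translocation activity above 50% at 5 µM, with a well cell count of 50 or more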;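 also: per-cell ratio of nuclear to cytoplasmic median beta-catenin stain intensity; plate controls were DMSO negative control for no effect and GSK-3 inhibitor IX positive control for full effect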
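Test system: human HeLa cell line; Doses: 5 µM primary, 0.02–20 µM confirmation; Incubation: 24 h compound exposure, 37°C; Detection: beta-catenin immunofluorescence imaging with DAPI; Read-out: beta-catenin nuclear/cytoplasmic ratio, % activation.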
* = called active by the depositor; · = no result given. Rows were chosen to be rich in hits. Some 9.6% of all compounds tested hit in one or more screens of this group.

SMILES	MT stabilizer	APP transl inh	Ba/F3 V617F tox	L major viab	BaF3 tox	b-catenin transl
COc1ccc(-c2ccc(SCC(=O)c3cccs3)nn2)cc1OC	2	5	-2	35	1	-4
C[C@@H]1CC=C[C@H]2[C@H]1C(=O)N(Cc1ccccc1)[C@H]2c1ccc2ccccc2c1Br	·	·	·	·	·	-2
C=CCN1C(=O)CSc2ccc(C(=O)NCCC3=CCCCC3)cc21	2	-2	-4	76*	2	·
CCOc1ccc(-c2nnc(-c3cccnc3)o2)cc1OCC	3	-6	1	31	8	1
Cc1ccc(C(=O)NC(=C(Cl)Cl)S(=O)(=O)c2ccc(Cl)cc2)cc1	3	7	-2	3	11	0
COc1ccc(F)c(CN2CCC(CO)(Cc3cccc(C(F)(F)F)c3)CC2)c1	5	9	10	84*	6	-2
CCOCCCNC(=O)C1CCCCN1S(=O)(=O)c1ccc(F)cc1 (centres undefined)	3	-6	-2	0	1	-1
CCOC(=O)CC(NS(=O)(=O)Cc1ccccc1)c1ccc(C)cc1 (centres undefined)	2	-2	-1	59*	5	·
CSc1ncccc1C(=O)Nc1nc2c(C)cccc2s1	5	12	-1	69*	8	·
O=C(C1CCCN(S(=O)(=O)c2cccs2)C1)N1CCc2ccccc2C1 (centres undefined)	4	0	-1	4	0	1
CC(C)(C)CC(=O)NC(=S)NCCc1ccccc1	1	-15	-4	90*	3	2
N#Cc1c(N2CCN(C(=O)c3ccccc3Cl)CC2)nc(-c2ccccc2)c2c1CCCC2	1	7	2	43	4	1
COC(=O)C1=C(O)/C(=C\c2ccc(CNS(=O)(=O)c3ccccc3)o2)N=C1C	2	1	2	37	9	-2
Cc1cccc2c(N)c3c(nc12)CCCC3 (tested in a mixture with another compound)	2	-19	1	67*	5	1
Cc1ncoc1C(=O)Nc1ccc(Oc2ccccc2)cc1	4	-54	2	17	4	0
Cc1sccc1/C=N/NC(=O)c1cccc2ccccc12	3	5	3	10	8	·
O=C(c1ccc(Cl)cc1)N1C2C=CC(C2)C1(C(F)(F)F)C(F)(F)F (centres undefined)	6	-13	0	64*	2	-2
COc1ccc(S(=O)(=O)N2CN(Cc3ccco3)c3nc4ccccc4nc32)cc1	2	8	-2	9	-1	·
C=C(C)COc1ccc2oc(C)c(C(=O)OCCOC)c2c1	1	4	-2	-4	4	0
CC(C)(C)C(O)(CC#CCN1CCCC1)c1ccccc1 (centres undefined)	2	-5	-3	69*	3	-1
Cc1ccsc1C(=O)Nc1ccccc1N1CCOCC1	3	-3	-3	-1	3	1
CCN(CC)S(=O)(=O)c1cc(C(=O)NC2=NCCS2)ccc1Cl	1	12	0	21	6	·
COCCNC(=O)Cn1cc(/C=N/NC(=O)c2ccc(Oc3ccc(O)cc3)cc2)c2ccccc21	6	12	3	-1	2	2
Cc1ccc(C)c(OCC(O)CN2C(C)CCCC2C)c1 (centres undefined)	3	-15	1	44	3	·
O=C(NNS(=O)(=O)c1ccc(F)cc1F)c1csc(-c2cccnc2)n1	·	·	0	·	0	0
SMILES	MT stabilizer	APP transl inh	Ba/F3 V617F tox	L major viab	BaF3 tox	b-catenin transl
CN(C)CCOCCOc1ccccc1-c1ccccc1	2	5	-2	81*	-2	-1
CC(=O)Nc1ccccc1Nc1cc(C#N)c(C#N)cc1[N+](=O)[O-]	4	10	1	97*	-1	·
CC(=O)c1ccccc1OCC(O)CN1CCN(CCN2C(=O)c3cccc4cccc(c34)C2=O)CC1 (centres undefined)	2	6	4	99*	12	1
COC(=O)NCC(c1cccnc1)N1CCN(c2ccccc2F)CC1 (centres undefined)	4	4	-4	56*	-1	0
Cc1cc([N+](=O)[O-])nn1CC(=O)NCc1nc2ccccc2[nH]1	2	-5	-1	7	4	-2
Cc1ccc2nc(NC(=O)CSc3nnc(C)c(=O)n3N)sc2c1	2	-16	2	54*	6	-1
CC(C)C(c1nnnn1Cc1ccc(F)cc1)N1CCN(C(=O)c2ccco2)CC1 (centres undefined)	5	-8	3	13	6	0
O=C(NNc1ccc(C2CCCCC2)cc1)C(O)(c1ccccc1)c1cccs1 (centres undefined)	2	-3	0	99*	6	0
CCOc1ccc(OCc2ccc(C(=O)N/N=C(\C)c3ccccn3)cc2)cc1	11	78*	5	19	8	5
N#CC1=C(N)C(C#N)(C#N)C(c2cccnc2)C2CCCC=C12 (centres undefined)	6	2	-1	33	5	0
COc1ccc(-c2n[nH]c(C(F)(F)F)c2-c2cc3ccccc3o2)c(O)c1	30*	23	-2	37	1	94*
Nc1nn(-c2ccccc2)c(N)c1N=Nc1cccc(F)c1	·	·	84*	·	80*	58*
CCOc1ccc2nc(SCC(=O)N3CCCCCC3)c(C#N)cc2c1	5	-4	4	64*	3	-3
COc1cccc(NC(=S)Nc2cccnc2)c1	1	-7	3	51*	9	·
COc1ccc2[nH]c(=O)c(CN(Cc3ccco3)C(=O)c3ccccc3)cc2c1	4	14	2	25	2	-7
CCC(=O)N/C(N)=N/c1nc(C)c2cc(C)c(C)cc2n1	·	·	38*	·	53*	11
Cc1cc2nnc(SCC(=O)N3CCCCCC3)n2c(N)n1	1	-3	-2	-7	4	-2
COc1ccc(NC(=O)Cc2ccc(Cl)c(Cl)c2)cn1	2	-9	-2	5	2	-1
O=C(CCc1ccccc1)Nc1cc(Cl)ccc1O	2	-10	23	78*	29*	1
Cc1ccc(Nc2nc(N/N=C/c3c[nH]c4ccccc34)nc(N3CCOCC3)n2)cc1	7	32	80*	54*	62*	16
Cc1ccn2cc(-c3ccc(NS(=O)(=O)c4ccccc4)cc3)nc2c1	2	-7	1	92*	7	-1
C=C(C)CNC(=S)Nc1nc2c(cc1C(=O)OCC)CCCC2	3	-76	3	28	6	4
CCC(=O)Nc1cccc(C(=O)/C=C/c2ccccc2)c1	4	-24	-4	100*	1	0
O=C1NC(c2ccccc2)=C(c2nc3ccccc3s2)C(c2ccc(O)cc2)N1 (centres undefined)	4	-8	-1	81*	3	-2
CC(=O)c1ccc(N2CCN(c3ccc(S(=O)(=O)NCCCN(C)C)cc3[N+](=O)[O-])CC2)cc1	2	15	9	100*	6	1
Cc1cc(C)n2cc(COc3ccc4ccccc4c3)nc2n1	5	-146	-3	-2	0	·
